Each block holds one compound with its values, some of them ahead of it. The source made the active and inactive calls. No cut-off for these calls is given here.
Columns and labels:
[1] = system: Cavia porcellus; assay: Cardiotoxicity in anesthetized-Hartley guinea pig assessed as prolongation of corrected QT interval up to cumulative dose of 10 mg/kg, iv by electrocardiographic analysis; assay type: toxicity, organism-based; set-up: dose 10 mg/kg, route intravenous; conditions: in vivo
Outline: (§1)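 Anesthetized guinea pigs received cumulative i.v. doses of 0.1, 0.3, 1, 3 and 10 mg/kg, each as a 5 min infusion at 0, 20, 40, 60 and 80 min. QTc was recorded at each time point as percent change from each animal's baseline. Mean ± SEM, n = 3.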

[2] = system: Canis familiaris; assay: Cardiotoxicity in anesthetized dog assessed as effect on ECG morphology up to 10 mg/kg, iv; assay type: toxicity, organism-based, Canis lupus familiaris; set-up: dose 10 mg/kg, route intravenous; conditions: in vivo
[3] = Cmax in dog at 6.7 mg/kg, po by LC-MS-MS analysis; assay type: ADME, organism-based, Canis lupus familiaris; set-up: dose 6.7 mg/kg, route oral; conditions: in vivo
Outline: (§2)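 Single oral dose of 6.7 mg/kg given to dogs as a suspension/solution in 0.5% methocel vehicle. AUC was taken to the last sampled time point.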

[4] = target: T1, C-C chemokine receptor type 3 (Homo sapiens) (UniProt P51677); assay: Binding affinity against CCR3 at 25 uM
T1 sequence (whole entry): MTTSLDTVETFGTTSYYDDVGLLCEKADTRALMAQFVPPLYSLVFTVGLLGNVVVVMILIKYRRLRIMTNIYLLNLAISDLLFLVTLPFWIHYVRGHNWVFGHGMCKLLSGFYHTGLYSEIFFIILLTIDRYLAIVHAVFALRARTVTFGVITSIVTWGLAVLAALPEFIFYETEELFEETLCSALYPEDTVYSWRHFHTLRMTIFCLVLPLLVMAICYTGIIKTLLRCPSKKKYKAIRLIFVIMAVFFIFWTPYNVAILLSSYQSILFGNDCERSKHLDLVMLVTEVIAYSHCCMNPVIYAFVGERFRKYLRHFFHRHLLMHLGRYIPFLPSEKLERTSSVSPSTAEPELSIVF

[5] = AUC (last) in rat at 10 mg/kg, po by LC-MS-MS analysis; assay type: ADME, organism-based; set-up: time 0 - last, dose 10 mg/kg, route oral; conditions: plasma
[6] = target: T2, C-C chemokine receptor type 4 (Homo sapiens) (UniProt P51679); assay: Binding affinity against CCR4 at 25 uM
T2 sequence (whole entry): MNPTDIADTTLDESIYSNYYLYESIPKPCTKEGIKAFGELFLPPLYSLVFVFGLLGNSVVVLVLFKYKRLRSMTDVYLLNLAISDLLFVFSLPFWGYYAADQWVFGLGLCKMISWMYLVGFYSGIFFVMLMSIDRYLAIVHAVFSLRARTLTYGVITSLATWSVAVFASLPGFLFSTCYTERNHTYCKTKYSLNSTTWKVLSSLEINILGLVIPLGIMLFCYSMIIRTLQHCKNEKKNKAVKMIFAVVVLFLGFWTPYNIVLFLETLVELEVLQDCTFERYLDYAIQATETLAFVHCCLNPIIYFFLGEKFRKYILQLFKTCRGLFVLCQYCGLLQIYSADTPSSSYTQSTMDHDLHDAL

[7] = Cmax in mouse at 10 mg/kg, po by LC-MS-MS analysis; assay type: ADME, organism-based; set-up: dose 10 mg/kg, route oral; conditions: in vivo
[8] = target: C-C chemokine receptor type 2 (Mus musculus, UniProt P51683); assay: Binding affinity to mouse CCR2
[9] = system: Canis familiaris; assay: Toxicity in anesthetized dog assessed as effect on functional respiratory parameters up to 10 mg/kg, iv; assay type: organism-based, Canis lupus familiaris; set-up: dose 10 mg/kg, route intravenous; conditions: in vivo
[10] = target: T3, C-X-C chemokine receptor type 1 (Homo sapiens) (UniProt P25024); assay: Binding affinity against CXCR1 at 25 uM
T3 sequence (whole entry): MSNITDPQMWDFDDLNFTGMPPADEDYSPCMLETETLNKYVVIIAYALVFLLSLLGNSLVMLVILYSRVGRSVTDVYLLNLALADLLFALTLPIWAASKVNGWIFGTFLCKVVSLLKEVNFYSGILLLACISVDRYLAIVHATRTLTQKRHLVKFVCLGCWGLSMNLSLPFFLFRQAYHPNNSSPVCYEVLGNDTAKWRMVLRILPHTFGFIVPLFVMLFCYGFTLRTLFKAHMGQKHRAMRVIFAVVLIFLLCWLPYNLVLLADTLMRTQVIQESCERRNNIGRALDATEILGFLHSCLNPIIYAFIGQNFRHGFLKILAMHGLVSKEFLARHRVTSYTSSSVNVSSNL

[11] = AUC (last) in dog at 6.7 mg/kg, po by LC-MS-MS analysis; assay type: ADME, organism-based, Canis lupus familiaris; set-up: time 0 - last, dose 6.7 mg/kg, route oral; conditions: plasma; outline: as §2
[12] = target: C-C chemokine receptor type 5 (Homo sapiens) (UniProt P51681); assay: Binding affinity against CCR5 at 25 uM
[13] = Oral bioavailability in rat at 10 mg/kg by LC-MS-MS analysis; assay type: ADME, organism-based; conditions: in vivo
[14] = system: Canis familiaris; assay: Toxicity in anesthetized dog assessed as effect on electrophysiological parameters up to 10 mg/kg, iv; assay type: organism-based, Canis lupus familiaris; set-up: dose 10 mg/kg, route intravenous; conditions: in vivo
[15] = Oral bioavailability in dog at 6.7 mg/kg by LC-MS-MS analysis; assay type: ADME, organism-based, Canis lupus familiaris; conditions: in vivo; outline: as §2
[16] = target: T4, C-X-C chemokine receptor type 2 (Homo sapiens) (UniProt P25025); assay: Binding affinity against CXCR2 at 25 uM
T4 sequence (whole entry): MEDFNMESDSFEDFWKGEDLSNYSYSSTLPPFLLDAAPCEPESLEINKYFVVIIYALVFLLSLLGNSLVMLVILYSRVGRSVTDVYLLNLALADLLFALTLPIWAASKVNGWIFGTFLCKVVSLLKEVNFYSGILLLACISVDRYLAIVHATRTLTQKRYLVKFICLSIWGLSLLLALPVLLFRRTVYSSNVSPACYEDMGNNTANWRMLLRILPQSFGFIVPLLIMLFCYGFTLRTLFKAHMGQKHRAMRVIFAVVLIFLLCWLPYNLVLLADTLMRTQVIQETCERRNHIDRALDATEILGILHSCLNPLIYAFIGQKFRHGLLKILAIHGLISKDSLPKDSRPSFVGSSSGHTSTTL

[17] = Plasma concentration in Hartley guinea pig up to cumulative dose of 10 mg/kg, iv by LC-MS-MS analysis; assay type: ADME, organism-based, Cavia porcellus; set-up: dose 10 mg/kg, route intravenous; conditions: in vivo
Outline: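 Plasma drug level was taken from the anesthetized guinea pig QTc study. Dosing was cumulative i.v. (0.1, 0.3, 1, 3, 10 mg/kg), each dose a 5 min infusion at 20 min intervals, up to 10 mg/kg.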

[18] = Cmax in rat at 10 mg/kg, po by LC-MS-MS analysis; assay type: ADME, organism-based; set-up: dose 10 mg/kg, route oral; conditions: in vivo
[19] = AUC (last) in monkey at 7.2 mg/kg, po by LC-MS-MS analysis; assay type: ADME, organism-based, Macaca mulatta; set-up: time 0 - last, dose 7.2 mg/kg, route oral; conditions: rhesus monkey, plasma
[20] = system: Mus musculus; assay: Inhibition of thioglycollate-induced peritonitis in po dosed human CCR2 knock-in/murine CCR2 knockout mouse assessed as inhibition of leukocytes, monocytes/macrophages and T-lymphocytes influx in to peritoneal cavity administered as bid; assay type: functional
[21] = Cmax in monkey at 7.2 mg/kg, po by LC-MS-MS analysis; assay type: ADME, organism-based, Macaca mulatta; set-up: dose 7.2 mg/kg, route oral; conditions: rhesus monkey, in vivo
[22] = target: T5, C-C chemokine receptor type 1 (Homo sapiens) (UniProt P32246); assay: Binding affinity against CCR1 at 25 uM
T5 sequence (whole entry): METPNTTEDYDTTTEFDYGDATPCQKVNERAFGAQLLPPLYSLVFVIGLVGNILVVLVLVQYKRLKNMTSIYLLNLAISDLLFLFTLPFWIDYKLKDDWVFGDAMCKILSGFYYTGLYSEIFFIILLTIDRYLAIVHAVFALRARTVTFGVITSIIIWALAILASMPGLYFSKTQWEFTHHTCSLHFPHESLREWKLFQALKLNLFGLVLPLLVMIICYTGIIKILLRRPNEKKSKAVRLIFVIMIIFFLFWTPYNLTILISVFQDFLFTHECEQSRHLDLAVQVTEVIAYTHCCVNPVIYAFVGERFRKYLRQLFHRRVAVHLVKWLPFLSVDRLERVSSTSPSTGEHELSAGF

[23] = Oral bioavailability in mouse at 10 mg/kg by LC-MS-MS analysis; assay type: ADME, organism-based; conditions: in vivo
[24] = AUC (last) in mouse at 10 mg/kg, po by LC-MS-MS analysis; assay type: ADME, organism-based; set-up: time 0 - last, dose 10 mg/kg, route oral; conditions: plasma
[25] = target: T6, CX3C chemokine receptor 1 (Homo sapiens) (UniProt P49238); assay: Binding affinity against CX3CR1 at 25 uM
T6 sequence (whole entry): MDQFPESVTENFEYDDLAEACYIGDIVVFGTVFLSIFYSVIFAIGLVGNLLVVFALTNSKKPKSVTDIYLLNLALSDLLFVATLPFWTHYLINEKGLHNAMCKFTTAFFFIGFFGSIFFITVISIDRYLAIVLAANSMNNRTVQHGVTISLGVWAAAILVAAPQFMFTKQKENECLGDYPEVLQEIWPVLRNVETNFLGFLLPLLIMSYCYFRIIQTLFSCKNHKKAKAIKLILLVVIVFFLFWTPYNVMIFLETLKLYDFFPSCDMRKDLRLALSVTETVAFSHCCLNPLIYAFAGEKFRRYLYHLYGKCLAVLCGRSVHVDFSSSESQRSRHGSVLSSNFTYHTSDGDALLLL

[26] = system: Cavia porcellus; assay: Cardiotoxicity in anesthetized Hartley guinea pig assessed as prolongation of corrected QT interval up to cumulative dose of 10 mg/kg, iv by electrocardiographic analysis; assay type: toxicity, organism-based; set-up: dose 10 mg/kg, route intravenous; conditions: in vivo; outline: as §1
[27] = system: Mus musculus; assay: Antiasthamatic activity in ovalbumin-sensitized mouse model assessed as inhibition of airway eosinophil infiltration at 10 mg/kg, po bid; assay type: functional
[28] = system: Canis familiaris; assay: Toxicity in anesthetized dog assessed as effect on cardiohemodynamic parameters up to 10 mg/kg, iv; assay type: organism-based, Canis lupus familiaris; set-up: dose 10 mg/kg, route intravenous; conditions: in vivo
[29] = Oral bioavailability in monkey at 7.2 mg/kg by LC-MS-MS analysis; assay type: ADME, organism-based, Macaca mulatta; conditions: rhesus monkey, in vivo
[30] = target: C-X-C chemokine receptor type 4 (Homo sapiens) (UniProt P61073); assay: Binding affinity against CXCR4 at 25 uM
[31] = target: hERG (KCNH2) (Homo sapiens, UniProt Q12809); assay: Inhibition of human ERG expressed in HEK-293 cells assessed as K+-selective outward current at 3 uM at -80 mV holding potential after 5 mins by voltage patch-clamp method; assay type: cell-based, HEK293; conditions: HEK-293 cells expressing human ERG
[32] = target: Voltage-gated inwardly rectifying potassium channel KCNH2 (Homo sapiens, UniProt Q12809); assay: Displacement of [3H]-astemizole from human ERG expressed in HEK293 cells after 1 hr by scintillation counting analysis; assay type: cell-based
[33] = system: Cavia porcellus; assay: Cardiotoxicity in iv dosed anesthetized-Hartley guinea pig assessed as prolongation of corrected QT interval by electrocardiographic analysis; assay type: toxicity, organism-based; conditions: in vivo; outline: as §1

Voltage-gated inwardly rectifying potassium channel KCNH2, sequence (Q12809 whole entry): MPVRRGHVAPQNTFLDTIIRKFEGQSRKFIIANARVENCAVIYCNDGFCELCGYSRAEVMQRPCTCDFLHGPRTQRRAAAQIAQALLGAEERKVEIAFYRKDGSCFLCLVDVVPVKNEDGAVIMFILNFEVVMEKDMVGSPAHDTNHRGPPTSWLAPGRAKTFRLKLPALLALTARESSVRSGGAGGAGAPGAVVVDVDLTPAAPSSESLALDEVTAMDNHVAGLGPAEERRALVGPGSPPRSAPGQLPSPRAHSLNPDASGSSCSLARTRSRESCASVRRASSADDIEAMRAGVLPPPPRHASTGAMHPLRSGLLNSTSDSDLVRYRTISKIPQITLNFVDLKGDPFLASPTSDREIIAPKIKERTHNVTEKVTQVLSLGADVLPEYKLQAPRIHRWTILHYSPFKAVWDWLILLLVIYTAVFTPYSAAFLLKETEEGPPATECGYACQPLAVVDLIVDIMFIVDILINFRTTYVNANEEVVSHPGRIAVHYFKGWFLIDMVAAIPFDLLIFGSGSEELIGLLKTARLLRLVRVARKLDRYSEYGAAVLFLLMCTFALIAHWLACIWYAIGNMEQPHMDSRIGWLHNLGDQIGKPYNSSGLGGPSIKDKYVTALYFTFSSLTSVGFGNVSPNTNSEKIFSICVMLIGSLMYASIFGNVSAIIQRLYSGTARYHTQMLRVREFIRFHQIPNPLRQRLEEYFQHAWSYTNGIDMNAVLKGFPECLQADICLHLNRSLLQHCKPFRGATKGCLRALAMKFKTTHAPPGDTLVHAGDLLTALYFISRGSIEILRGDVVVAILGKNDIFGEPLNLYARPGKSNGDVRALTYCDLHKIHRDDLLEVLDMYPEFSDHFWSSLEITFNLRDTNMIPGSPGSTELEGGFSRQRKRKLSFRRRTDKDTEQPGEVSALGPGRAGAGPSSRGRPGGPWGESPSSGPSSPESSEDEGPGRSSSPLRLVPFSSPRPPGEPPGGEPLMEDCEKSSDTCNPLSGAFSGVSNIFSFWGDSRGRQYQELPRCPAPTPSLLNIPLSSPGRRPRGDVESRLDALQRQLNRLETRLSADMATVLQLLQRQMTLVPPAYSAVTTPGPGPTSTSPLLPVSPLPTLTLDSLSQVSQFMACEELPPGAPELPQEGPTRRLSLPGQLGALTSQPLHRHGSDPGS
hERG (KCNH2), sequence (Q12809 whole entry): as above
C-C chemokine receptor type 2, sequence (P51683 whole entry): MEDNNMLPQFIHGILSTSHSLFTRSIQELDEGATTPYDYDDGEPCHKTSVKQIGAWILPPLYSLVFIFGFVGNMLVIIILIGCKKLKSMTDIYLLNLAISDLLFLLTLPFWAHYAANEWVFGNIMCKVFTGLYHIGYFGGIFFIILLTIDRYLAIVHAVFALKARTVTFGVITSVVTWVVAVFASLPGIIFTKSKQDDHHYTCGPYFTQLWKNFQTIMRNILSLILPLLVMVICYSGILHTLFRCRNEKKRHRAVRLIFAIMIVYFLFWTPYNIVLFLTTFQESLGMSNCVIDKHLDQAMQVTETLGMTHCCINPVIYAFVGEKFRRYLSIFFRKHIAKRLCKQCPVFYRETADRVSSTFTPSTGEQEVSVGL
C-C chemokine receptor type 5 (Homo sapiens), sequence (P51681 whole entry, looked up): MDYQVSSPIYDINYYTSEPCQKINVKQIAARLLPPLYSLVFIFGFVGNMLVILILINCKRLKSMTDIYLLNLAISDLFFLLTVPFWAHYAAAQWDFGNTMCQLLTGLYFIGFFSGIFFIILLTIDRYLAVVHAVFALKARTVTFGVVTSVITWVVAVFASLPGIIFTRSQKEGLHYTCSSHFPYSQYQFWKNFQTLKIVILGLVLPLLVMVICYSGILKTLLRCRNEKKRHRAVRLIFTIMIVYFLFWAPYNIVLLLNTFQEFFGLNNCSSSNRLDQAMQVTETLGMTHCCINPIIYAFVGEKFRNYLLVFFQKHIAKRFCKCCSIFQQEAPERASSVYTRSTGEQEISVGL
C-X-C chemokine receptor type 4 (Homo sapiens), sequence (P61073 whole entry): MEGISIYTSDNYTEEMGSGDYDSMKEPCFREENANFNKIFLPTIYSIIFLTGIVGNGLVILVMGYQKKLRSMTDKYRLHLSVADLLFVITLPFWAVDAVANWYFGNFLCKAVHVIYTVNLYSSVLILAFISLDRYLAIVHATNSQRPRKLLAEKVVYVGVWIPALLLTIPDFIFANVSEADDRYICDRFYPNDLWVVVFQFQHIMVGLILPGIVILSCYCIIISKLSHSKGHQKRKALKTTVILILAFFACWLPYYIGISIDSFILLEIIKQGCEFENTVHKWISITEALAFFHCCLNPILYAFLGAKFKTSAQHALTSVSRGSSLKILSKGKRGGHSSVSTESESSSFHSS

Structure (SMILES): Cc1cnc([C@]2(O)CC[C@H](N3CC(NC(=O)CNC(=O)c4cccc(C(F)(F)F)c4)C3)CC2)s1
- Activity [1]: 15%

- Cmax [3]: 1620 ng/mL
- inhibition [4]: inactive
- AUC(0-t) [5]: 416 ng·h/mL
- inhibition [6]: inactive
- Cmax [7]: 74 ng/mL
- Ki [8]: 9.6 µM
- inhibition [10]: inactive
- AUC(0-t) [11]: 5890 ng·h/mL
- inhibition [12]: inactive
- bioavailability [13]: 15.3%
- bioavailability [15]: 70.2%
- inhibition [16]: inactive
- concentration [17]: 26 µM
- Cmax [18]: 100 ng/mL
- AUC(0-t) [19]: 3060 ng·h/mL
- Cmax [21]: 740 ng/mL
- inhibition [22]: inactive
- bioavailability [23]: 19%
- AUC(0-t) [24]: 204 ng·h/mL
- inhibition [25]: inactive
- bioavailability [29]: 25.4%
- inhibition [30]: inactive
Structure (SMILES): O=C(CNC(=O)c1cccc(C(F)(F)F)c1)NC1CN([C@H]2CC[C@@](O)(c3cncs3)CC2)C1 [JNJ-41443532]
- Activity [2]: Non-toxic
- Activity [9]: Non-toxic
- Activity [14]: Non-toxic
- ED50 [20]: 3 mg/kg
- inhibition [20]: Dose-dependent effect
- Activity [26]: Non-toxic
- inhibition in vivo at 10 mg/kg [27]: 89%
- Activity [28]: Non-toxic

Structure (SMILES): CSc1ncc([C@]2(O)CC[C@H](N3CC(NC(=O)CNC(=O)c4cccc(C(F)(F)F)c4)C3)CC2)s1
- inhibition at 5 min, 3 µM [31]: 77%
- IC50 [32]: 6 µM

Structure (SMILES): COc1ccc([C@]2(O)CC[C@H](N3CC(NC(=O)CNC(=O)c4cccc(C(F)(F)F)c4)C3)CC2)cn1
- Activity [1]: 6%
- Activity [33]: Dose-dependent effect

Structure (SMILES): Cc1ccc([C@]2(O)CC[C@H](N3CC(NC(=O)CNC(=O)c4cccc(C(F)(F)F)c4)C3)CC2)cn1
- Activity [1]: 13%
- Activity [33]: Dose-dependent effect

Structure (SMILES): COc1ccc([C@]2(O)CC[C@H](N3CC(NC(=O)CNC(=O)c4cccc(C(F)(F)F)c4)C3)CC2)nc1
- inhibition at 5 min, 3 µM [31]: 30%
- IC50 [32]: 25 µM

- concentration [17]: 10 µM
Structure (SMILES): CC(C)c1ncc([C@]2(O)CC[C@H](N3CC(NC(=O)CNC(=O)c4cccc(C(F)(F)F)c4)C3)CC2)s1
- inhibition at 5 min, 3 µM [31]: 35%
- IC50 [32]: > 50 µM
- Activity [26]: Non-toxic

- concentration [17]: 3 µM
Structure (SMILES): CC(C)Oc1ncc([C@]2(O)CC[C@H](N3CC(NC(=O)CNC(=O)c4cccc(C(F)(F)F)c4)C3)CC2)s1
- inhibition at 5 min, 3 µM [31]: 49%
- IC50 [32]: 28 µM
- Activity [26]: Non-toxic
